The values that follow come from ChEMBL document CHEMBL1137824, “Centrally acting and metabolically stable thyrotropin-releasing hormone analogues by replacement of histidine with substituted pyridinium” (J Med Chem, 2004).

A short description of data set [1]: Partition coefficient (logP). In kind it is physicochemical. The following applies: octanol/water.
Data set [2] can be described thus: Capacity factor of compound was determined by immobilized artificial membrane chromatography. In kind it is ADME. The essentials:
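Immobilized artificial membrane HPLC, isocratic 10 mM ammonium acetate pH 5.4 at 1.0 mL/min, detection by ESI-MS (pyridinium salts) or APCI-MS (dihydropyridine prodrugs). k'IAM = (tR compound − tR citric acid)/tR citric acid, citric acid serving as void marker.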

The subject of a further data set is Rattus norvegicus. Nature of the data set: Maximal changes in rat hippocampal acetylcholine concentration after administration of compound through a microdialysis probe. The class given is functional, Hippocampus. Summed up:
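Male Sprague–Dawley rats (250–300 g), guide cannula in ventral hippocampus, probe (4 mm polycarbonate) inserted after 7 days. Perfused with artificial CSF plus 2 µM neostigmine at 2 µL/min; baseline is mean of three 20-min fractions. Compound perfused at 1 nmol/µL through probe; maximal ACh change expressed as % of baseline.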

Data set [3] has as its target T1, Thyrotropin-releasing hormone receptor (Rattus norvegicus, UniProt Q01717).
T1 sequence (Q01717 whole entry): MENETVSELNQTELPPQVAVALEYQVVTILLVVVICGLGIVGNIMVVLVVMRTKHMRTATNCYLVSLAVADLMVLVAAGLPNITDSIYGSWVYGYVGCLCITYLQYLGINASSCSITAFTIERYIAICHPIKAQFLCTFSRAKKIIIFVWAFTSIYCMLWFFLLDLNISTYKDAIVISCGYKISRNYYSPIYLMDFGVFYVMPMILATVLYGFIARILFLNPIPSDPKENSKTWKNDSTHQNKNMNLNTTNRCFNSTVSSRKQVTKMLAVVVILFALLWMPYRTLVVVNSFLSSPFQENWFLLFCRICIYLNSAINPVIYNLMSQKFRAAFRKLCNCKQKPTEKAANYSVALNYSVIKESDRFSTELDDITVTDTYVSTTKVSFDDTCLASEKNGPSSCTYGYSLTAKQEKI
Nature of the data set: Inhibition of [3H][3-Me-His2]-TRH binding to thyrotropin releasing hormone receptor of rat forebrain. Summed up: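 Rat forebrain membrane suspension in 20 mM phosphate pH 7.4, incubated 180 min at 4 °C with 2 nM [3H][3-Me-His2]TRH and varying test concentrations. Nonspecific binding defined with 10 µM TRH; Ki reported.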

Data set [4] concerns Mus musculus. The experiment in a line: Sleeping time of mice was determined after intravenous administration of compound at 15 umol/kg of Body Weight. The class given is functional. Summed up:
(§1)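 Swiss Webster mice (30 ± 2 g), 8–16 per group; 15 µmol/kg compound iv via tail vein in degassed saline, vehicle controls 1.5 mL/kg. Sodium pentobarbital 60 mg/kg ip after 10 min; sleeping time timed from loss to regain of righting reflex.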

Data set [5] is described as follows: Half-life of compound in rat brain homogenate was determined. The class given is ADME, tissue-based. Summed up:
(§2)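 About 100 nmol compound per 1 mL rat plasma or 20% rat brain homogenate (0.1 M phosphate, pH 7.4), shaken at 37 °C. Aliquots taken at 2–90 min and quenched in ice-cold 5% acetic acid/acetonitrile, then centrifuged. Loss of compound followed by HPLC against standards in heat-denatured matrix; t1/2 from the decline.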

The nature of data set [6]: Half-life of compound in rat plasma was determined. In kind it is ADME, cell-free. Summed up: as §2
Data set [7] relates to Mus musculus. Nature of the data set: Sleeping time decrease in mice was determined after intravenous administration of compound at 5 umol/kg of body weight. In kind it is functional. Summed up: (§3)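 Swiss Webster mice (30 ± 2 g), 8–16 per group, given compound iv via tail vein in degassed saline; controls received saline 1.5 mL/kg. Sodium pentobarbital 60 mg/kg ip 10 min later; sleeping time from loss to regain of righting reflex; decrease versus saline control, mean ± SEM.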

Data set [8] concerns Mus musculus. Nature of the data set: Sleeping time of mice was determined after intravenous administration of compound at 15 umol/kg of body weight. The class given is functional. Summed up:
as §1

Data set [9] deals with Mus musculus. The experiment in a line: Sleeping time decrease in mice was determined after intravenous administration of compound at 0.5 umol/kg of body weight. The class given is functional. Summed up: as §3
For data set [10], the system named is Mus musculus. The experiment in a line: Sleeping time decrease in mice was determined after intravenous administration of compound at 15 umol/kg of body weight. In kind it is functional. Summed up:
as §3

For data set [11], the system named is Mus musculus. The experiment in a line: Sleeping time decrease in mice was determined after intravenous administration of compound at 1 umol/kg of body weight. The class given is functional.
Data set [12] relates to Mus musculus. The experiment in a line: Sleeping time decrease in mice was determined after intravenous administration of compound at 50 umol/kg of body weight. The class given is functional. Summed up: as §3

pKi: −log10 of the molar value.

Usually logP stands for the decadic logarithm of the partition coefficient of the neutral form, usually between octanol and water. As usually defined, the pKi is −log10 of the Ki, conventionally taken in molar units. Low values mean a large Ki, high ones a small Ki. Turning to `NC(=O)c1ccc[n+](CCC[C@H](NC(=O)[C@@H]2CCC(=O)N2)C(=O)N2CCC[C@H]2C(N)=O)c1`, in data set [1], the logP is -1.74. In addition, in data set [2], the “K''IAM” value came out at 0.49. Besides, in the data set with Rattus norvegicus, the Maximal change amounted to 145%. The compound also gave a pKi in data set [3] of less than 5.00.

The compound `NC(=O)c1ccc[n+](CCCC[C@H](NC(=O)[C@@H]2CCC(=O)N2)C(=O)N2CCC[C@H]2C(N)=O)c1` showed a logP in data set [1] of -1.29. Further, the “K''IAM” value in data set [2] is reported as 0.6. This compound registered a Maximal change with Rattus norvegicus of 242%. The pKi in [3] was less than 5.00.

In the case of `NC(=O)C1=CN(CCCCC(NC(=O)[C@@H]2CCC(=O)N2)C(=O)N2CCC[C@H]2C(N)=O)C=CC1` (stereo partly specified), the logP in data set [1] is -1.94. Moreover, in data set [2], the “K''IAM” value was 2.3. The compound also displayed a Sleeping time in the data set on Mus musculus [4] of 48.8 min.

Regarding `NC(=O)C1=CN(CCC(NC(=O)[C@@H]2CCC(=O)N2)C(=O)N2CCC[C@H]2C(N)=O)C=CC1` (stereo partly specified), the logP in data set [1] was -2.84. Moreover, the “K''IAM” value in data set [2] was 0.8. Moreover, the Sleeping time in the data set with Mus musculus [4] was 44.7 min.

The compound `NC(=O)C1=CN(CCC[C@H](NC(=O)[C@@H]2CCC(=O)N2)C(=O)N2CCC[C@H]2C(N)=O)C=CC1` returned a logP in data set [1] of -2.39. Also, the “K''IAM” value in [2] is listed as 1.47. In the data set with Mus musculus [4], this compound registered a Sleeping time of 58.1 min.

The compound `NC(=O)c1ccc[n+](C[C@H](NC(=O)[C@@H]2CCC(=O)N2)C(=O)N2CCC[C@H]2C(N)=O)c1.O=C([O-])C(F)(F)F` displayed a logP in data set [1] of -2.64. In addition, the “K''IAM” value in data set [2] was 0.3. Further, in the data set with Rattus norvegicus, the Maximal change amounted to 279%. Also, the pKi in [3] is less than 5.00. For the same compound, the Sleeping time in the data set on Mus musculus [4] is given as 75.9 min.

For orientation: half-life means the time in which the quantity being followed falls by half. A high value points to slow loss. As to `NC(=O)[C@@H]1CCCN1C(=O)[C@H](Cc1cnc[nH]1)NC(=O)[C@@H]1CCC(=O)N1` [PROTIRELIN], the logP in [1] is -1.74. Besides, the “K''IAM” value in [2] stood at 0.51. In the data set with Rattus norvegicus, the Maximal change amounted to 394%. Besides, the pKi in data set [3] was 7.37. Further, the Sleeping time in the data set with Mus musculus [4] is reported as 26 min. Moreover, the half-life in [5] came to 16 min; in data set [6], 11 min.

Take `NC(=O)C1=CN(C[C@H](NC(=O)[C@@H]2CCC(=O)N2)C(=O)N2CCC[C@H]2C(N)=O)C=CC1`: the Sleeping time in the data set on Mus musculus [7] came out at 14.1 min; in the data set on Mus musculus [8] it was 19.4 min; in the data set with Mus musculus [9], 2.8 min; in the data set on Mus musculus [10], 23.2 min; in the data set with Mus musculus [11], 5.4 min; in the data set with Mus musculus [12], 24.2 min. The same compound gave a logP in data set [1] of -3.29. Also, in [2], the “K''IAM” value amounted to 0.55.

In [1], `NC(=O)c1ccc[n+](CC[C@H](NC(=O)[C@@H]2CCC(=O)N2)C(=O)N2CCC[C@H]2C(N)=O)c1` displayed a logP of -2.18. In data set [2], the “K''IAM” value was 0.42. For the same compound, the Maximal change in the data set on Rattus norvegicus was 216%. The same compound had a pKi in [3] of less than 5.00.
